Test results reported in ChEMBL document CHEMBL4308910, “Metronidazole aryloxy, carboxy and azole derivatives: Synthesis, anti-tumor activity, QSAR, molecular docking and dynamics studies” (Bioorg Med Chem, 2019).
≈ marks a conversion by molar mass, not a printed value.

Assays:
HT-29 = experiment: Cytotoxicity against human HT-29 cells after 24 hrs by MTT assay; format: functional, cell-based; conditions: HT-29, 24 h
Outline: (§1)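 Cells were grown in DMEM with 10% FBS and penicillin/streptomycin at 37 °C under 5% CO2. Seeding was 1×10^4 cells/well for A549 and MCF-7, or 1.2×10^4 cells/well for HT-29, followed by 24 h attachment. Compounds came from DMSO stocks diluted in serum-free DMEM, 0.1–1000 µg/mL, DMSO <0.5%, triplicate wells, 24 h. MTT (5 mg/mL stock in PBS) 3–4 h at 37 °C in dark; DMSO-solubilised A570. IC50 from 3 runs, mean ± S.E.M.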

A549 [1] = experiment: Cytotoxicity against human A549 cells after 24 hrs by MTT assay; format: functional, cell-based; conditions: A549, 24 h; outline: as §1
MCF7 = experiment: Cytotoxicity against human MCF7 cells after 24 hrs by MTT assay; format: functional, cell-based; conditions: MCF7, 24 h; outline: as §1
A549 [2] = experiment: Induction of apoptosis in human A549 cells assessed as viable cells at 90 ug/mL after 16 hrs by propidium iodide/Annexin V/7-AAD staining-based flow cytometric analysis (reference value: 99.37%); format: functional; conditions: A549, 16 h, read-out: Activity
A549 [3] = experiment: Induction of apoptosis in human A549 cells assessed as early apoptotic cells at 90 ug/mL after 16 hrs by propidium iodide/Annexin V/7-AAD staining-based flow cytometric analysis (reference value: 0.01%); format: functional
A549 [4] = experiment: Induction of apoptosis in human A549 cells assessed as late apoptotic cells at 90 ug/mL after 16 hrs by propidium iodide/Annexin V/7-AAD staining-based flow cytometric analysis (reference value: 0.21%); format: functional
A549 [5] = experiment: Induction of apoptosis in human A549 cells assessed as necrotic cells at 90 ug/mL after 16 hrs by propidium iodide/Annexin V/7-AAD staining-based flow cytometric analysis (reference value: 0.41%); format: functional

SMILES	IC50 (HT-29)	IC50 (A549 [1])	IC50 (MCF7)	viability at 90 µg/mL (A549 [2])	Activity (A549 [3])	Activity (A549 [4])	Activity (A549 [5])
Cc1ncc([N+](=O)[O-])n1CCn1cnc2ccccc21	148 µg/mL (≈ 546 µM)	219 µg/mL (≈ 809 µM)	103 µg/mL (≈ 380 µM)				
Cc1ncc([N+](=O)[O-])n1CCn1ccnc1	115 µg/mL (≈ 518 µM)	240 µg/mL (≈ 1080 µM)	462 µg/mL (≈ 2090 µM)				
Cc1ncc([N+](=O)[O-])n1CCCl	311 µg/mL (≈ 1640 µM)	300 µg/mL (≈ 1580 µM)	480 µg/mL (≈ 2530 µM)				
Cc1ncc([N+](=O)[O-])n1CCOC(=O)c1ccc(Br)cc1	277 µg/mL (≈ 783 µM)	194 µg/mL (≈ 548 µM)	271 µg/mL (≈ 766 µM)				
Cc1ncc([N+](=O)[O-])n1CCOC(=O)c1ccccc1Cl	279 µg/mL (≈ 902 µM)	255 µg/mL (≈ 823 µM)	380 µg/mL (≈ 1230 µM)				
Cc1ccc(C(=O)OCCn2c([N+](=O)[O-])cnc2C)cc1	359 µg/mL (≈ 1240 µM)	184 µg/mL (≈ 636 µM)	256 µg/mL (≈ 884 µM)				
Cc1ncc([N+](=O)[O-])n1CCOc1ccc(Cl)c(Cl)c1	109 µg/mL (≈ 344 µM)	77.9 µg/mL (≈ 246 µM)	69.6 µg/mL (≈ 220 µM)	6.85%	5.73%	61.15%	26.27%
Cc1ncc([N+](=O)[O-])n1CCOc1ccccc1Cl	552 µg/mL (≈ 1960 µM)	574 µg/mL (≈ 2040 µM)	378 µg/mL (≈ 1340 µM)				
Cc1cc(OCCn2c([N+](=O)[O-])cnc2C)ccc1Cl	159 µg/mL (≈ 537 µM)	150 µg/mL (≈ 506 µM)	188 µg/mL (≈ 635 µM)				
Cc1ncc([N+](=O)[O-])n1CCOC(=O)c1ccccc1F	146 µg/mL (≈ 497 µM)	170 µg/mL (≈ 578 µM)	262 µg/mL (≈ 895 µM)				
Cc1ncc([N+](=O)[O-])n1CCOc1ccc(F)cc1	102 µg/mL (≈ 386 µM)	129 µg/mL (≈ 487 µM)	85.8 µg/mL (≈ 324 µM)				
Cc1ncc([N+](=O)[O-])n1CCOc1ccc(F)c(Cl)c1	199 µg/mL (≈ 664 µM)	122 µg/mL (≈ 407 µM)	110 µg/mL (≈ 367 µM)				
Cc1ncc([N+](=O)[O-])n1CCOc1ccc([N+](=O)[O-])cc1	116 µg/mL (≈ 396 µM)	110 µg/mL (≈ 378 µM)	127 µg/mL (≈ 433 µM)				
COc1ccccc1C(=O)OCCn1c([N+](=O)[O-])cnc1C	283 µg/mL (≈ 926 µM)	289 µg/mL (≈ 947 µM)	447 µg/mL (≈ 1460 µM)				
Cc1ncc([N+](=O)[O-])n1CCOc1ccccc1[N+](=O)[O-]	581 µg/mL (≈ 1990 µM)	573 µg/mL (≈ 1960 µM)	583 µg/mL (≈ 1990 µM)				
COc1cccc(C(=O)OCCn2c([N+](=O)[O-])cnc2C)c1	293 µg/mL (≈ 960 µM)	281 µg/mL (≈ 921 µM)	428 µg/mL (≈ 1400 µM)				
Cc1ncc([N+](=O)[O-])n1CCOC(=O)c1ccco1	287 µg/mL (≈ 1080 µM)	167 µg/mL (≈ 631 µM)	207 µg/mL (≈ 779 µM)				
Cc1ncc([N+](=O)[O-])n1CCOc1ccc(C#N)cc1	76.8 µg/mL (≈ 282 µM)	79.8 µg/mL (≈ 293 µM)	83.2 µg/mL (≈ 306 µM)	57.1%	11.72%	21.24%	9.96%
Cc1ncc([N+](=O)[O-])n1CCOc1cccc([N+](=O)[O-])c1	112 µg/mL (≈ 383 µM)	108 µg/mL (≈ 371 µM)	71.7 µg/mL (≈ 245 µM)				
Cc1ncc([N+](=O)[O-])n1CCOc1ccccc1	134 µg/mL (≈ 543 µM)	107 µg/mL (≈ 435 µM)	106 µg/mL (≈ 430 µM)				
Cc1ncc([N+](=O)[O-])n1CCn1nnc2ccccc21	538 µg/mL (≈ 1980 µM)	701 µg/mL (≈ 2580 µM)	384 µg/mL (≈ 1410 µM)				
Cc1nccn1CCn1c([N+](=O)[O-])cnc1C	142 µg/mL (≈ 604 µM)	195 µg/mL (≈ 831 µM)	157 µg/mL (≈ 668 µM)				
Cc1ncc([N+](=O)[O-])n1CCOc1ccc2ccccc2c1	94.8 µg/mL (≈ 319 µM)	96.1 µg/mL (≈ 323 µM)	64.9 µg/mL (≈ 218 µM)	47.6%	10.13%	29.33%	12.96%
Cc1cc(OCCn2c([N+](=O)[O-])cnc2C)ccc1F	140 µg/mL (≈ 503 µM)	226 µg/mL (≈ 808 µM)	116 µg/mL (≈ 415 µM)				
Cc1ccc(S(=O)(=O)OCCn2c([N+](=O)[O-])cnc2C)cc1	328 µg/mL (≈ 1010 µM)	196 µg/mL (≈ 603 µM)	160 µg/mL (≈ 491 µM)				
CN(Cc1cnc2nc(N)nc(N)c2n1)c1ccc(C(=O)N[C@@H](CCC(=O)O)C(=O)O)cc1 [METHOTREXATE]	47.8 µg/mL (≈ 105 µM)	39.3 µg/mL (≈ 86.5 µM)	31.5 µg/mL (≈ 69.3 µM)				
Cc1ncc([N+](=O)[O-])n1CCOC(=O)c1ccccc1 [METRONIDAZOLE BENZOATE]	288 µg/mL (≈ 1050 µM)	281 µg/mL (≈ 1020 µM)	245 µg/mL (≈ 889 µM)				
Cc1ncc([N+](=O)[O-])n1CCO [METRONIDAZOLE]	278 µg/mL (≈ 1620 µM)	224 µg/mL (≈ 1310 µM)	348 µg/mL (≈ 2030 µM)				
